H69AR inhibit: growth inhibitors of human H69AR lung tumor cells | AID 598 | viability, % at 10 µM | H69AR lung tumor viability, ATP luminescence, 72 h; stronger effect = lower value | hit rate 6% among 85,000;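 active means viability at or below 40%; inactive means viability above 40%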;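 further: multidrug resistant small cell line overexpressing MRP-1 efflux transporter; 100% = mean luminescence of untreated control wells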
Fibroblast inh: blocks proliferation of human lung fibroblasts. LL 47 human lung fibroblast viability, ATP luminescence; stronger effect = lower value. viability, % at 10 µM. hit rate 1.1% among 85,000;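 active means viability at or below 50% in the single dose screen; inactive means viability above 50%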;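 further: compound exposure lasted 72 h before the ATP readout; 100% = median luminescence of untreated cell-only wells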
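Test system: LL 47 human lung fibroblasts; Quantity: 1,150 cells/well; Buffer or medium: IMEM plus 15% FBS; Dosing: tenfold compound dosing solution, DMSO at 0.1%; Timing: overnight cell rest, 72 h compound treatment at 37 °C; Detection: ATP-based CellTiter-Glo luminescent readout; Read-out basis: viability percentage against median untreated-cell control; Controls: cell-only wells, no compound.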
bCat KO growth: beta-catenin-lacking colon tumor cell growth suppression; viability, % at 10 µM; HCT116 beta-catenin knockout viability, CellTiter-Glo, 60 h; stronger effect = lower value; hit rate 1.5% among 140,000;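 active means viability at or under a set limit, the compound median less 4 SD, cut at about 6% in these data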;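 further: 0% = Hyamine 1622 control at 20 µM and 100% = untreated cell control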
HCT116 PTEN-null: PTEN-deleted cell growth suppression. hit rate 1.2% among 140,000. HCT116 PTEN-null viability, CellTiter-Glo, 60 h; stronger effect = lower value. AID 827. viability, % at 10 µM;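 active means viability at or below a set limit, 4 SD under the median of all tested compounds, cut at about 3.7% in these data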;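 further: PTEN knockout HCT116 line with beta catenin targeted HCT116 as companion control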
HUVEC inhibit: blocks proliferation of human endothelial cells. HUVEC proliferation, CellTiter-Glo luminescence, 72 h; stronger effect = lower value. viability, % at 10 µM (by protocol). hit rate 1.1% among 86,000;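 active means viability at or below 30%; inactive means viability above 30%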;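 further: 100% = median luminescence of DMSO-only cell control wells on each plate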
Cav3 T inh: human Cav3.2 channel inhibition, primary screen | O95180 | Cav3.2-expressing cells, Fluo-4 calcium fluorescence FDSS; stronger effect = lower value | B-score at 10 µM | hit rate 4% among 100,000 | AID 449739;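 active means single-dose well whose peak fluorescence ratio is a statistical outlier from its plate by either plate-standardised score or position-corrected B-score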
Target sequence (O95180 whole entry, looked up): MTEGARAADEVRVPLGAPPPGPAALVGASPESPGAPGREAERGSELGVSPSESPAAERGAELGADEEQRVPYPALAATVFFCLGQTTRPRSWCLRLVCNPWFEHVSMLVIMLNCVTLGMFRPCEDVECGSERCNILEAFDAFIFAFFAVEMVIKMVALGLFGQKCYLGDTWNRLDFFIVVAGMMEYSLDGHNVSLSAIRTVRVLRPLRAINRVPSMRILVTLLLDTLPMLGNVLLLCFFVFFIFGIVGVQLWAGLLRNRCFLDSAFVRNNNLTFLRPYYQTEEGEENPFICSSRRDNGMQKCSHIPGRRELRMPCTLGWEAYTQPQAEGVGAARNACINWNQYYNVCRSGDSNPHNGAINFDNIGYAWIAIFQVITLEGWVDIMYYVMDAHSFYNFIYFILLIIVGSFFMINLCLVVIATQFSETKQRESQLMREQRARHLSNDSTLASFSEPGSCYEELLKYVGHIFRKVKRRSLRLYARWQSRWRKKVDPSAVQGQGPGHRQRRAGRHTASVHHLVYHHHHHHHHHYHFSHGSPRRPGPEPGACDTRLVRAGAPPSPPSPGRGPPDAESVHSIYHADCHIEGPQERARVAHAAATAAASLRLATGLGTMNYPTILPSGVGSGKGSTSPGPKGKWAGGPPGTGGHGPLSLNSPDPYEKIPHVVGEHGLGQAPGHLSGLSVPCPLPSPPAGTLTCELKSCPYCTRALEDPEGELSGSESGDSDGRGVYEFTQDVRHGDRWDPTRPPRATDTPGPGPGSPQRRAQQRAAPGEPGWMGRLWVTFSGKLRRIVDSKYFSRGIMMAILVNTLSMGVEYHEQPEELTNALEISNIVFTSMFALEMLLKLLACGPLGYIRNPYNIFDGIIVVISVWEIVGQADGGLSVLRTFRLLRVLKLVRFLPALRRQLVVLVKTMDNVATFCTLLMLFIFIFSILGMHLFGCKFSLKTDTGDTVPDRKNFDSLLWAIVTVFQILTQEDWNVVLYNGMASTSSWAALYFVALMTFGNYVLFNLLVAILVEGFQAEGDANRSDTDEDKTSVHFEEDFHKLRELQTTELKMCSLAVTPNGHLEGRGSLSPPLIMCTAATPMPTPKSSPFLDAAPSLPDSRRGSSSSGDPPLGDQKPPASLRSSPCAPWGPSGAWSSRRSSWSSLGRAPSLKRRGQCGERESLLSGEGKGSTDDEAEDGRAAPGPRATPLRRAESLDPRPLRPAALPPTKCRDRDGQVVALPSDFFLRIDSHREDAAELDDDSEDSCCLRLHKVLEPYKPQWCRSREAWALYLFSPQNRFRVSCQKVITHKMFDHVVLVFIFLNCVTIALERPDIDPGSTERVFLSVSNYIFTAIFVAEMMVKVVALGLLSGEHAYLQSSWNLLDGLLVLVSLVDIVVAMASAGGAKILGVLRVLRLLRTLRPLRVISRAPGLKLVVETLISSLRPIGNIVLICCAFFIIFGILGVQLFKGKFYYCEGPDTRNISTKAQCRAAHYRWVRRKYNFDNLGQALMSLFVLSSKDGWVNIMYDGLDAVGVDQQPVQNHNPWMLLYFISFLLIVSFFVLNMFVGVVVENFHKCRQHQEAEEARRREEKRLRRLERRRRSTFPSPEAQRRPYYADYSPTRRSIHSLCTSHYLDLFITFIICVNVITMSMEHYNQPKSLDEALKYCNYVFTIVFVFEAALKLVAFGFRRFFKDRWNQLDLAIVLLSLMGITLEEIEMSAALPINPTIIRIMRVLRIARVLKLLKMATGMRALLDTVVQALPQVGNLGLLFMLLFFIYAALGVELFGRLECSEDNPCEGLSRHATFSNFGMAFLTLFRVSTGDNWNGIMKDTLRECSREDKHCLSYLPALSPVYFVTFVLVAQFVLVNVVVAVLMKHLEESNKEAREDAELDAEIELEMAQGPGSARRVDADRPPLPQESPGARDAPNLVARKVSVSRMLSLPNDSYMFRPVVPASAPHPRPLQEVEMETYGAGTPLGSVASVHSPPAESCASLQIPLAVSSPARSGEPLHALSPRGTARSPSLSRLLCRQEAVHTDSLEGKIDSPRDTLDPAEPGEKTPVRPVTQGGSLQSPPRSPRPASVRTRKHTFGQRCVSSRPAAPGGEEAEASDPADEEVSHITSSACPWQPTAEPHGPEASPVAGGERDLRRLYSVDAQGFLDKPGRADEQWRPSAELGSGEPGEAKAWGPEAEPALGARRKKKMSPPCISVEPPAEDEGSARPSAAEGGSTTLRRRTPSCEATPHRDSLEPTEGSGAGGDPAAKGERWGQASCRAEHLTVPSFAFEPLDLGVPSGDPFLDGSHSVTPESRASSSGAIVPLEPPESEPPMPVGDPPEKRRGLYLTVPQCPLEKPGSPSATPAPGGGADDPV
Active calls of the source: *. Hits are enriched below; roughly 7.1% of the tested compounds scored in any of these assays.

Cc1nc2nc3c(c(=O)n2[nH]1)CCCC3 was read as bCat KO growth 98, HCT116 PTEN-null 93 and Cav3 T inh -0.55.
`Cn1cccc1-c1nc2ccccc2n1Cc1ccccc1` gave H69AR inhibit 84, Fibroblast inh 95, bCat KO growth 50, HCT116 PTEN-null 61, HUVEC inhibit 100 and Cav3 T inh -4.7*.
For O=C(CSc1nc2[nH]ncc2c(=O)n1-c1ccccc1)c1ccc2c(c1)OCCO2 the results were H69AR inhibit 17*, Fibroblast inh 89, bCat KO growth 72, HCT116 PTEN-null 71, HUVEC inhibit 56 and Cav3 T inh 0.82.
Screening CC(C)(C)Nc1nc(NC(C)(C)C)nc(-n2ccnc2)n1 returned H69AR inhibit 31*, Fibroblast inh 90, bCat KO growth 91, HCT116 PTEN-null 84, HUVEC inhibit 98 and Cav3 T inh -0.16.
`CC(C)c1nc(-c2c(N)n(C)c(=O)n(C)c2=O)sc1C(=O)C(C)(C)C` gave H69AR inhibit 96, Fibroblast inh 102, bCat KO growth 105, HCT116 PTEN-null 100, HUVEC inhibit 99 and Cav3 T inh 0.014.
For CCc1ccc(OCCNC(=O)c2ccccc2SCc2ccccc2)cc1 the results were bCat KO growth 62, HCT116 PTEN-null 58 and Cav3 T inh -6.8*.
Screening O=c1[nH]cc([N+](=O)[O-])cc1Br returned bCat KO growth 93 and HCT116 PTEN-null 98.
Screening Cc1cc(N2CCCCC2)n2nc(C)c(-c3ccccc3)c2n1 returned H69AR inhibit 57, Fibroblast inh 82, bCat KO growth 72, HCT116 PTEN-null 67, HUVEC inhibit 89 and Cav3 T inh 0.2.
`CCC(C(=O)Nc1cccc(C(F)(F)F)c1)c1ccccc1` (stereo not drawn) gave bCat KO growth 72, HCT116 PTEN-null 59 and Cav3 T inh -6.8*.
`Cc1nn(-c2ccc(F)cc2)c(C)c1NS(=O)(=O)c1ccc(Cl)cc1` gave H69AR inhibit 75, Fibroblast inh 88, bCat KO growth 80, HCT116 PTEN-null 84, HUVEC inhibit 30* and Cav3 T inh -1.9.
Cc1cc(C(=O)CSc2nnc(-c3ccccc3)n2Cc2ccc3c(c2)OCO3)c(C)n1C was read as H69AR inhibit 52, Fibroblast inh 67, bCat KO growth 88, HCT116 PTEN-null 87, HUVEC inhibit 68 and Cav3 T inh -0.046.
`CCC1CCCCN1S(=O)(=O)c1ccc(C(=O)Nc2nnc(-c3ccccc3Cl)o2)cc1` (stereo not drawn) gave H69AR inhibit 20*, Fibroblast inh 64, bCat KO growth 16, HCT116 PTEN-null 16, HUVEC inhibit 57 and Cav3 T inh -7.9*.
For CCc1ccc(C(=O)CN(C#N)c2nc(C)cc(C)n2)cc1 the results were H69AR inhibit 60, Fibroblast inh 92, bCat KO growth 87, HCT116 PTEN-null 84, HUVEC inhibit 55 and Cav3 T inh -0.26.
`COc1cc(OC)c2c(c1)C(=O)OC2` gave bCat KO growth 91 and HCT116 PTEN-null 97.
O=C(C1CCCN(CCCc2ccccc2)C1)N1CCCCC1 (stereo not drawn) was read as bCat KO growth 78 and HCT116 PTEN-null 86.
`CN(CC1CCCO1)S(=O)(=O)c1ccc(C(=O)Nc2nc(-c3ccccn3)cs2)cc1` (stereo not drawn) gave H69AR inhibit 55, Fibroblast inh 42*, bCat KO growth 3.9*, HCT116 PTEN-null 8, HUVEC inhibit 45 and Cav3 T inh -3.9.
For Cc1ccc(NC(=O)COC(=O)c2ccc3c(c2)NC(=O)C2CCCN32)cc1 (stereo not drawn) the results were H69AR inhibit 98, Fibroblast inh 91, bCat KO growth 68, HCT116 PTEN-null 70, HUVEC inhibit 80 and Cav3 T inh -0.48.
For COC1=NS(=O)(=O)c2ccccc21 the results were bCat KO growth 100 and HCT116 PTEN-null 108.
Screening N#CC1=C(N)N(c2ccccc2)C(c2cccc([N+](=O)[O-])c2)C1(C#N)C#N (stereo not drawn) returned H69AR inhibit 10*, Fibroblast inh 90, bCat KO growth 93, HCT116 PTEN-null 89, HUVEC inhibit 87 and Cav3 T inh -6.6*.
For Cc1c2cnn(-c3ccccc3)c(=O)c2c(C)n1CCCC(=O)N1CCN(c2ncccn2)CC1 the results were bCat KO growth 68, HCT116 PTEN-null 67 and Cav3 T inh 5.5*.
For CCCC(=O)N1CCN(c2ccc(NC(=O)c3cc4ccccc4o3)cc2Cl)CC1 the results were H69AR inhibit 13*, Fibroblast inh 16*, bCat KO growth 105, HCT116 PTEN-null 96, HUVEC inhibit 2.1* and Cav3 T inh -2.7.
For O=c1c2ccccc2c2c(O)nc(-c3ccccc3)n2n1Cc1ccccc1 the results were bCat KO growth 88, HCT116 PTEN-null 82 and Cav3 T inh -1.5.
For COc1ccc(-c2[nH]c(-c3ccccc3)nc2SCC(=O)NCc2ccco2)cc1OC the results were H69AR inhibit 76, Fibroblast inh 91, bCat KO growth 87, HCT116 PTEN-null 84, HUVEC inhibit 86 and Cav3 T inh 1.1.
For Cc1ccc(S(=O)(=O)Nc2cccc(-c3cn4ccsc4n3)c2)cc1 the results were H69AR inhibit 30*, Fibroblast inh 88, bCat KO growth 40, HCT116 PTEN-null 33, HUVEC inhibit 70 and Cav3 T inh -1.5.
CCCCN(C)S(=O)(=O)c1ccc(C(=O)Nc2nnc(-c3cccs3)o2)cc1 was read as H69AR inhibit 35*, Fibroblast inh 66, bCat KO growth 15, HCT116 PTEN-null 13 and HUVEC inhibit 5.1*.
`C=C(C(=O)c1ccccc1)C(c1ccccc1)C(C)C(=O)c1ccccc1` (stereo not drawn) gave bCat KO growth 11 and HCT116 PTEN-null 9.
Cc1cccnc1Nc1nc(-c2ccc(O)c(O)c2)cs1 was read as H69AR inhibit 28*, Fibroblast inh 84, bCat KO growth 34, HCT116 PTEN-null 16, HUVEC inhibit 58 and Cav3 T inh 2.4.
For N#Cc1c(NC(=O)CSc2nnc(-c3ccncc3)n2CC2CCCO2)sc2c1CCCC2 (stereo not drawn) the results were Fibroblast inh 90, bCat KO growth 95, HCT116 PTEN-null 91, HUVEC inhibit 92 and Cav3 T inh -1.6.
Screening CC(C)(C)n1nnnc1C(c1ccc(C(F)(F)F)cc1)N(Cc1ccc(F)cc1)Cc1ccco1 (stereo not drawn) returned H69AR inhibit 98, Fibroblast inh 91, bCat KO growth 8, HCT116 PTEN-null 11, HUVEC inhibit 68 and Cav3 T inh -4.3*.
`COc1ccccc1C(=O)N/C(N)=N/c1nc2ccccc2o1` gave H69AR inhibit 15*, Fibroblast inh 102, bCat KO growth 92, HCT116 PTEN-null 80, HUVEC inhibit 59 and Cav3 T inh -0.17.
For CC(=O)[C@H]1CC[C@H]2[C@@H]3C[C@H](C)C4=CC(=O)CC[C@]4(C)[C@H]3[C@@H](O)C[C@]12C the results were bCat KO growth 90, HCT116 PTEN-null 84 and Cav3 T inh 0.79.
For O=C(/C=C/c1ccc(Cl)c([N+](=O)[O-])c1)Nc1ccc(N2CCCC2)cc1 the results were bCat KO growth 63 and HCT116 PTEN-null 44.
COc1ccccc1N1CCN(C(=O)c2cc(-c3ccc(Cl)cc3)on2)CC1 was read as H69AR inhibit 92, Fibroblast inh 102, bCat KO growth 97, HCT116 PTEN-null 92, HUVEC inhibit 104 and Cav3 T inh -2.4.
Screening CSc1cccc(NS(=O)(=O)c2ccccc2)c1 returned bCat KO growth 99, HCT116 PTEN-null 102 and Cav3 T inh -1.
